# Screens deposited in PubChem BioAssay by Sanford-Burnham Center for Chemical Genomics.
# LMPTP inh = LMPTP (human) inhibition; P24666; recombinant LMPTP-A, OMFP fluorogenic substrate, fluorescence intensity; inhibition, % at 20 µM; hit rate 0.22% among 360,000; AID 651560;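 active = compounds that cut the enzyme signal by at least half of the control window in the single-dose screen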
# Target sequence (P24666 whole entry, looked up): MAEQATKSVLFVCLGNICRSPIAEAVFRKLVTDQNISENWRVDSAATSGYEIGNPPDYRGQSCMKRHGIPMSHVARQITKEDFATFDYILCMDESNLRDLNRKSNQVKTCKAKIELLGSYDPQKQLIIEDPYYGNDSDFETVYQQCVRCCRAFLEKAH
#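 Test system – LMPTP-A phosphatase enzyme · Quantity – 0.625 nM LMPTP-A final · Reagent – OMFP substrate, 400 µM final · Dosing – one test concentration per compound, 20 µM, with 3% DMSO overall · Timing – 50 min enzyme reaction at room temperature, protected from light · Detection – fluorescence intensity · Controls – substrate-only low control, DMSO enzyme-plus-substrate high control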
# Scp-1 inhibitor = Scp-1 (human) phosphatase inhibition. Q9GZU7. Recombinant Scp1, phosphopeptide, malachite green phosphate absorbance. inhibition, % at 20 µM. hit rate 0.88% among 340,000. AID 493091;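 active = inhibition above about 50% at 20 µM, limit read from the data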
# Target sequence (Q9GZU7 76-261 limits assumed): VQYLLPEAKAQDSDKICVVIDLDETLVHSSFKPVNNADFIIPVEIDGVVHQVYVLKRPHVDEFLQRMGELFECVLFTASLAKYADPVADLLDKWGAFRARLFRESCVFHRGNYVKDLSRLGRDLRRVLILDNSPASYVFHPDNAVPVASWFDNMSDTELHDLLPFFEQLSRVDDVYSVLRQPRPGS
#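 Material – SCP-1 phosphatase catalytic domain, residues 76-261 · Buffer or medium – Acidic Tris acetate buffer with magnesium and detergent · Also added – Phospho 17-mer peptide substrate · Compound – single 20 µM dose, 1% DMSO · Times – 45 min room-temperature reaction, 5 min colour, 30 min stabiliser · Technique – Phosphate-binding colour reagent, absorbance read at 630 nm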
# SUMO1-SIM PPI = alters human SUMO1 binding to SIM partners. SUMO1 binding to a labelled peptide, TR-FRET, 1 h. inhibition, % at 20 µM. hit rate 0.33% among 360,000; in the data active = inhibition above about 37%
# Target sequence (P63165 whole entry, looked up): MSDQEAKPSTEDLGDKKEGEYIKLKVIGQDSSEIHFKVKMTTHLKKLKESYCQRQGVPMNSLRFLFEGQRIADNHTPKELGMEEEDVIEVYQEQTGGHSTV
# DNMT1 inh = DNMT1 (human) enzyme inhibition; P26358; DNMT1 molecular beacon, Hinp1I cleavage, fluorescence; inhibition (reported as % activation of signal), % at 10 µM; hit rate 0.83% among 360,000; AID 588458; in the data active = inhibition above about 50%
# NadD inh = NadD (S. aureus) enzyme inhibition. purified NadD enzyme, colorimetric absorbance read-out. inhibition, % at 20 µM. hit rate 0.78% among 360,000; in the data active = inhibition above about 26%
# STEP block = STEP (human) phosphatase inhibition. P54829. hit rate 0.25% among 360,000. AID 588621. recombinant STEP, OMFP fluorogenic substrate, fluorescence. inhibition, % at 20 µM;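 active = inhibition at 20 µM, scaled per plate between control wells, above about 37%, limit read from the data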
#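 material = STEP tyrosine phosphatase | reagent = fluorogenic phosphatase substrate OMFP at 25 µM final | doses = single compound dose of 20 µM, 1% DMSO final | schedule = 20 min reaction, room temperature, in the dark | measured by = fluorescence, 480/540 nm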
# A number is an active result; i = inactive; nt = not tested or not shown. Compounds with a hit are over-represented: about 2.4% of the library has one in this group of screens.
SMILES,LMPTP inh,Scp-1 inhibitor,SUMO1-SIM PPI,DNMT1 inh,NadD inh,STEP block
O=C(NCCN1CCCC1)C(c1ccccc1)c1ccccc1,i,i,i,i,i,i
O=C(Nc1cccc(Cl)c1)c1cc(N=Nc2ccc([N+](=O)[O-])cc2Cl)ccc1O,i,71,100,i,50,i
COc1ccc(-c2nc3ccc(C)cn3c2NCc2ccccc2)cc1SC1CCCCC1,i,i,i,60,i,i
Cc1c(Cl)cccc1NC(=S)N1CCN(S(=O)(=O)c2cccs2)CC1,i,i,i,i,i,i
COC(=O)c1ccc(C(=O)Nc2ccc3nc(-c4cccnc4)[nH]c3c2)cc1,i,i,i,i,i,i
O=C(O)c1ccccc1NS(=O)(=O)c1ccc(N/N=C/c2cccc(O)c2O)c([N+](=O)[O-])c1,69,88,i,i,i,i
O=C1CCNc2cc3ccccc3cc21,i,i,i,i,31,i
CCC(CC)CN1CCN=C1Nc1ccccc1,i,i,i,i,i,i
Cc1cc(C)cc(C(=O)OCC(=O)NC(=O)NC2CCCC2)c1,i,i,i,i,i,i
CCOC(=O)c1sc(N/N=C/c2cc(Br)c(O)c(OC)c2)nc1C,i,i,i,i,i,84
Cc1[nH][nH]c(=O)c1C(c1c(C)[nH][nH]c1=O)c1cn(Cc2ccc(Cl)c(Cl)c2)c2ccccc12,i,i,i,i,37,i
Cc1cc(C)c2c(c1)/C(=c1/sc3n(c1=O)CN(c1ccccc1)CN=3)C(=O)N2,i,i,i,i,i,i
O=[N+]([O-])c1cc(CN2CCN(c3cccc(C(F)(F)F)c3)CC2)c2cccnc2c1O,nt,i,nt,nt,nt,nt
NC(=O)c1ccc2c(=O)n3c(-c4cc(Cl)c(N)c(Cl)c4)csc3nc2c1,i,i,56,i,i,i
CCN(Cc1ccccc1)C(=O)C1CCN(Cc2ccc(SC)cc2)CC1,i,i,42,i,i,i
COc1ccc(/C=C2\SC(=S)N(CCCC(=O)Nc3ccccc3C(=O)O)C2=O)cc1OC,i,i,i,i,i,i
Nc1ncnc2c(C3OC(CO)C(O)C3O)c[nH]c12 (stereo not given),i,i,i,i,i,i
CSc1nc2ccc3nc(NC(=O)c4cccs4)sc3c2s1,i,i,44,i,i,i
CN(C)S(=O)(=O)c1cccc(NC(=O)c2sccc2-c2ccccc2)c1,i,i,i,i,i,i
Cc1cc(OCC(=O)C(C)(C)C)c2c(-c3ccccc3)cc(=O)oc2c1,i,i,i,i,i,i
Cc1cccc(Nc2cc(C)c3c(O)cccc3n2)c1C,68.6,i,i,i,i,i
CN(C)c1ccc(NC(=S)c2ccc3ccccc3n2)cc1,i,i,i,i,i,68
N#Cc1cc(Cl)c(N2CCOCC2)cc1C#N,i,i,i,i,i,i
COc1cccc(C(C)=C2SC(=S)NC2=O)c1,i,i,i,i,i,i
Oc1ccc(-c2nc3ccc4ccccc4c3c3c2CCC3)cc1O,i,i,i,i,39,i
SMILES,LMPTP inh,Scp-1 inhibitor,SUMO1-SIM PPI,DNMT1 inh,NadD inh,STEP block
O=C(O)c1ccc(S(=O)(=O)/N=C2\C=C(Nc3ccccc3F)C(=O)c3ccccc32)cc1,i,i,74.9,74.2,i,i
Oc1ccc(Cl)c2cccnc12,i,i,i,i,i,i
NC(=S)N=Nc1c(O)cc(O)c2[nH]c(=O)ccc12,i,84.7,69.4,66.0,i,i
Cc1ccc(N2NC(=O)/C(=C/c3ccc(-c4ccc(Cl)c(C(=O)O)c4)o3)C2=O)cc1C,i,i,i,i,i,i
O=C(C1CCN(S(=O)(=O)c2ccccc2)CC1)N1CCN(c2ccccc2)CC1,i,i,i,i,i,i
CNc1nc(-c2ccccc2)c2sccc2n1,i,nt,i,i,i,i
CC(=O)Nc1ccc(-c2nc3cc(Cl)ccc3o2)cc1,i,61.7,i,i,i,i
N#CCC(=O)Nc1ccc(C(=O)OCC(=O)c2ccc3c(c2)NC(=O)CO3)cc1,i,i,83.6,i,i,i
CC(C)(C)c1ccc(NC(=O)CSc2n[nH]c(=O)n2C2CC2)cc1,i,i,i,i,i,i
O=S(=O)(NCC(O)COCc1ccco1)c1cccs1 (stereo not given),i,64.6,i,i,i,i
CCC(CC)c1nnc(NC(=O)c2cccc(S(=O)(=O)N3CCc4ccccc43)c2)s1,i,i,i,i,i,i
Fc1cccc(Cc2c(-c3ccco3)nc3c4ccccc4ccn23)c1,i,nt,i,i,i,i
OC[C@@H]1CN(Cc2ccco2)C[C@H](n2cnc3c(NCc4ccncc4)ncnc32)O1,i,nt,i,i,i,i
Cc1ccc(N2CC(C(=O)Nc3nnc(SCCC4OCCO4)s3)CC2=O)cc1C (stereo not given),i,i,i,i,i,i
O=C(COC(=O)c1ccc([N+](=O)[O-])s1)NC(c1ccccc1)c1ccccc1,i,i,59,i,i,i
CC(C)C[C@H](NC(=O)NCCC1=CCCCC1)C(=O)O,i,i,i,i,i,i
CC1=NN(c2ccc(C(=O)O)cc2)C(=O)/C1=C\c1ccc(OC(=O)c2cccs2)cc1,i,51.8,i,i,i,i
CC(=O)c1c(C)[nH]c(C(=O)OCC(=O)N(CC(C)C)C2CCS(=O)(=O)C2)c1C (stereo not given),i,i,i,i,i,i
Cc1cccc2cc(-c3nc4ccc(C(=O)O)cc4[nH]3)c(=O)oc12,i,58,i,i,i,i
Cn1c(SCC(=O)Nc2ccc3nc(SCC(=O)N4CCCC4)sc3c2)nnc1-c1ccccc1,nt,102.4,nt,nt,nt,nt
CN(C)c1ccc(C(=O)C=Cc2ccc([N+](=O)[O-])cc2)cc1,55,nt,i,i,i,i
O=C(O)c1cc([N+](=O)[O-])ccc1N1CCCCC1,i,i,i,i,i,i
O=C(COC(=O)c1ccc([N+](=O)[O-])s1)Nc1ccc(Cl)cn1,i,i,i,i,i,i
Cc1ccc(-n2nnc3c(=O)n(CC(=O)c4ccccc4)cnc32)cc1,i,i,i,i,i,i
CC(C)(C)NC(=O)NC(=O)CSc1ccc(S(=O)(=O)N2CCCCC2)cn1,i,i,i,i,i,i
CCc1nc(N)nc(N)c1-c1ccc(NCCN)c([N+](=O)[O-])c1,nt,i,i,i,i,i
O=C(OCc1ccccc1)N1C[C@H](O)[C@H](O)C[C@@H]1c1c(Cl)cccc1Br,i,nt,i,i,i,i
Cc1c(N2C(=O)c3ccc4c5c(ccc(c35)C2=O)CC4)c(=O)n(-c2ccccc2)n1C,52,65,i,90,i,i
